Assay outcomes deposited in PubChem by several laboratories.
Hits are enriched below; roughly 3.3% of the tested compounds scored in any of these assays.
FXN GAA850 act: FXN promoter activators, primary screen, cell-based, luciferase luminescence, HEK293 lucGAA850; HEK293 lucGAA850 FXN promoter luciferase reporter, 24 h; percent of 10 µM SAHA response; AID 540364, 2011; 360,000 compounds, 0.56% hits; activation, % at 6 µM;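 active = activation above the average of all compounds screened plus 3 SD, cutoff fixed separately per campaign, cut at about 7.5% in these data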;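 also: 0% = DMSO wells and 100% = 10 µM SAHA wells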
ABCB6 inh 2: ABCB6 transporter inhibitors, primary screen, K562-ABCB6 cells, flow cytometry, MLPCN library. ATP-binding cassette sub-family B member 6 (Homo sapiens), Q9NP58. K562-ABCB6 porphyrin accumulation, 1 h; hits give low values. fluorescence ratio to DMSO, % at 10 µM. 360,000 compounds, 0.19% hits;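 active = fluorescence ratio to DMSO below 75%, the collection mean minus 3 SD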;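 also: signal is porphyrin accumulated inside mitochondria; 100% equals median channel fluorescence of DMSO control wells; lower ratio means ABCB6 inhibition with less porphyrin fluorescence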
STAT3 act: IL-6 driven STAT3 reporter potentiators, primary screen, U3A cells, luciferase, luminescence, MLSCN library; IL-6 STAT3-luciferase reporter; 100% = signal with IL-6 EC80 alone; activation (% of control), % at 5.6 µM; 190,000 compounds, 0.91% hits; AID 871, 2007;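 active = activation above the screen-wide mean of compound activation plus 3 SD, cut at about 130% in these data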;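 also: 0% = background luminescence of wells with medium and substrate only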
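Material: human STAT1-deficient U3A cells with stable STAT3-luciferase reporter / Probe or stimulus: IL-6 stimulus at 33 ng/mL final / Schedule: 1 h compound pre-exposure, 6 h IL-6 stimulation, 37 °C / Technique: luminescence / Read-out basis: percent of IL-6-only median luminescence / Control set: IL-6-only high control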
AHR act: AHR activators, primary screen, cell-based, luminescence, luciferase reporter, human; Aryl hydrocarbon receptor (Homo sapiens), P35869; AHR-responsive luciferase reporter cells; activation, % at 5 µM; 320,000 compounds, 2.5% hits; AID 2796, 2010; in the data active = activation above about 47%;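 also: 0% = vehicle wells and 100% = reference agonist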
Target sequence (P35869 whole entry, looked up): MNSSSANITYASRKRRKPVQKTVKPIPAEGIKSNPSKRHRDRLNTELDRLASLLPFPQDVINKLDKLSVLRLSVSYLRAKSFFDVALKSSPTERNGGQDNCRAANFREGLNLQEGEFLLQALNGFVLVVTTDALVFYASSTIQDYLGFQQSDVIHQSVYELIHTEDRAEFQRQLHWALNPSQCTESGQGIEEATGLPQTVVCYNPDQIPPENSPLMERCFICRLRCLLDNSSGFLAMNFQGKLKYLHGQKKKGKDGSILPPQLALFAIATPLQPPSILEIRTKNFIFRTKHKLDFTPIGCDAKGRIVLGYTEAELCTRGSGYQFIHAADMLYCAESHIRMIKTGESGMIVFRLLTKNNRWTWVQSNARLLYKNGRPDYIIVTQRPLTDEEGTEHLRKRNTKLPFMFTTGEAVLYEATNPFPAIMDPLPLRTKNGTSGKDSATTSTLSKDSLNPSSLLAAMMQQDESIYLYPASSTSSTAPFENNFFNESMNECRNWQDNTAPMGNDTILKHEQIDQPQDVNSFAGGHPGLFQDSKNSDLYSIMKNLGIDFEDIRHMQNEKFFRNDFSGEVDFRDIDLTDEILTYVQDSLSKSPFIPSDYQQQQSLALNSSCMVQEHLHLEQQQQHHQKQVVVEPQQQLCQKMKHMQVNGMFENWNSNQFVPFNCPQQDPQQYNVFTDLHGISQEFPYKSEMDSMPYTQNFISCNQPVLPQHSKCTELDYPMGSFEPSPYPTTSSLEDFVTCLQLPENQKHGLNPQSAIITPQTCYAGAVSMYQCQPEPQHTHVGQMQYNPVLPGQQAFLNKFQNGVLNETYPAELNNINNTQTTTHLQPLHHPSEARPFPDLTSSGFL
An asterisk follows results filed as active; i = inactive; · = no result given.

SMILES	FXN GAA850 act	ABCB6 inh 2	STAT3 act	AHR act
O=C(NCc1ccccc1)c1cc(C2CCCCN2S(=O)(=O)c2cccc3cccnc23)on1 (stereo not drawn)	0.0	97.0	·	·
Cc1ccc2nc(SCC(=O)c3c(C)[nH]c4ccccc34)[nH]c2c1	0.9	100.0	92.2	53.4*
Cc1c(N=C2NN=C(c3c[nH]c4ccccc34)CS2)c(=O)n(-c2ccccc2)n1C	1.6	104.0	·	55.7*
CN(CCOc1ccc(Cl)cc1)C(=O)c1cc(-c2ccco2)nc2ccccc12	-3.9	98.0	·	2.6
c1ccc2c(c1)ncn2Cc1nnc2sc(-c3ccc4c(c3)OCO4)nn12	0.1	97.0	99.9	49.9*
COc1ccccc1N=C1NC(=O)/C(=C/c2ccc(N(C)C)cc2)S1	-1.4	154.0	·	65.4*
COCc1nnc(NC(=O)COc2ccc3c(c2)OCO3)s1	-0.7	97.0	·	10.0
NNC(=O)c1cccc(COc2cccc(Br)c2)c1	3.9	110.0	97.0	51.5*
CCOc1ccc(N(C)S(=O)(=O)c2ccc3[nH]cc(C(=O)NCCCOC)c(=O)c3c2)cc1	1.3	98.0	·	47.8*
O=C(O)Cc1ccc(C(=O)c2ccccc2F)s1	2.0	96.0	99.8	0.3
O=C(O)COn1c(-c2ccc(Cl)cc2)nc2ccc(Cl)cc21	5.3	94.0	112.2	66.9*
Cc1cccc(C)c1NC(=O)C1c2ccccc2OCC(=O)N1Cc1ccc2c(c1)OCO2 (stereo not drawn)	·	96.0	·	·
Cn1c(=O)oc2cc(S(=O)(=O)N3CCC(C(=O)NCc4ccccc4Cl)CC3)ccc21	1.5	98.0	·	0.4
O=C(Nc1ccc2c(c1)OCO2)c1cccc(Cl)c1	1.0	86.0	98.3	48.6*
COc1cc(/C=C2\CCOC2=O)cc(OC)c1OC	4.0	102.0	·	-0.1
Cc1ccc(SCC(=O)OCC(=O)NCCc2ccc(S(N)(=O)=O)cc2)c(C)c1	-1.6	98.0	·	1.6
CCOC(=O)N1CCN(CC(=O)Nc2c(C(=O)OC)[nH]c3ccc(Cl)cc23)CC1	-2.0	102.0	82.0	6.3
Cc1ccc(S(=O)(=O)NCCc2nnc3ccc(SCC(=O)Nc4nc5ccccc5s4)nn23)cc1	·	·	101.0	4.4
CCOC(=O)N1CCN(C(=O)c2cc3cc(F)ccc3[nH]2)CC1	0.5	101.0	·	57.9*
O=c1cc(-c2ccccc2Cl)oc2c(Br)ccc(O)c12	-0.2	103.0	98.3	47.4*
Cc1c(=O)n(OCc2ccccn2)c2ccccc2[n+]1[O-]	1.0	145.0	87.2	51.6*
CC1CCCCC12NC(=O)N(CC(=O)Nc1sc3c(c1C(N)=O)CCC3)C2=O (stereo not drawn)	-1.1	99.0	99.3	5.7
COc1ccccc1-c1nc(-c2ccc(Br)cc2)no1	3.5	86.0	135.1*	64.4*
CCCCN1C(=O)C(O)=C(C(C)=O)C1c1ccccc1[N+](=O)[O-] (stereo not drawn)	-0.7	86.0	102.8	21.7
CC1CN(Cc2ccc(C#N)cc2Cl)CC(C)O1 (stereo not drawn)	-1.4	103.0	91.1	1.2
SMILES	FXN GAA850 act	ABCB6 inh 2	STAT3 act	AHR act
CCOc1ccc(-c2nnc3ccc(SC(C)C)nn23)cc1	0.5	102.0	·	51.0*
CCCCN1C(=O)C(CC(=O)NCc2ccco2)CC(C(=O)N2CCCCCC2)=C1C (stereo not drawn)	·	102.0	·	·
Cc1c(C(=O)O)sc2nc(-c3cccs3)cc(C(F)(F)F)c12	2.1	103.0	·	12.9
CCc1cc2ccc(OC)cc2nc1SCC(=O)NNC(=O)c1ccco1	2.4	99.0	105.5	52.6*
COc1cc2c(cc1NC(=O)CSc1ccc(C)cc1)oc1ccccc12	-3.5	95.0	98.0	9.4
COc1ccc(-c2nc(SC(C)C(=O)NCC3CCCO3)n[nH]2)cc1 (stereo not drawn)	-4.0	97.0	·	-0.7
CCCn1c(C)cs/c1=N\C(=S)Nc1ccccc1	-1.7	101.0	97.4	48.2*
CSc1ccccc1OCc1cc(C(=O)N2CCCC(C)C2)no1 (stereo not drawn)	4.5	97.0	·	10.9
COc1ccccc1Nc1nc(-c2sc(NC(=O)c3ccccc3)nc2C)cs1	0.7	107.0	96.7	27.5
Cc1ccc(-c2csc3ncnc(Nc4ccc(N5CCOCC5)cc4)c23)cc1	6.8	108.0	97.2	78.1*
COc1ccc2cc(C(=O)C3CCCN(C(=O)c4cccnc4)C3)ccc2c1 (stereo not drawn)	3.6	92.0	·	18.1
O=C(COc1ccccc1)Nc1nnc(COc2ccccc2)s1	2.2	100.0	·	·
O=C(CSc1nnc(SCc2cccc3ccccc23)s1)N/N=C/c1c[nH]c2ccccc12	4.6	93.0	99.2	47.0*
Cc1oncc1C(=O)Nc1ccc(C(F)(F)F)cc1	3.6	96.0	84.1	67.4*
CC1CCCC(C)N1CCNC(=O)CCn1nc(-c2ccccc2)ccc1=O (stereo not drawn)	1.4	98.0	95.6	-0.4
C=CCn1c(O)c(N=NC(=O)CNC(=O)Cc2ccccc2)c2ccccc21	1.1	99.0	·	53.2*
COc1cccc(C(=O)NC2CCN(CC(=O)Nc3ccccc3Cl)CC2)c1	1.6	99.0	·	1.7
O=C(NCCN1CCOCC1)c1cc(-c2ccc(F)cc2)on1	6.3	100.0	105.3	19.1
O=C1CN(C(=O)CSc2nc(-c3ccccc3)cs2)c2ccccc2N1	-0.1	98.0	94.0	58.2*
CC1CCN(S(=O)(=O)c2ccc3c(ccn3CCC(=O)N3CCCCC3)c2)CC1	1.0	98.0	·	1.0
Cc1cccc(C(=O)NN(C)c2nc(-c3ccccc3)nnc2C(F)(F)F)c1	1.9	69.0*	97.6	-1.7
COc1ccc(/C(C)=N/Nc2nc3ccccc3nc2C)cc1OC	4.3	91.0	·	77.1*
COCCCNC(=O)c1c(N)n(-c2ccc3c(c2)OCO3)c2nc3ccccc3nc12	-3.1	91.0	79.7	51.9*
Cc1ccc(NC(=O)c2cccs2)cc1NC(=O)c1cccc(F)c1	-0.6	99.0	·	63.7*
CCN(CC)c1ncnc2c1ncn2Cc1c(Cl)cccc1Cl	0.9	96.0	98.3	9.8
SMILES	FXN GAA850 act	ABCB6 inh 2	STAT3 act	AHR act
CCOC(=O)c1c(C)[nH]c(C)c1C=O	-1.1	97.0	89.4	27.1
CCOC(=O)c1c(C)[nH]c(O)c1C=Nc1ccc(Cl)cc1	-2.3	125.0	97.5	76.9*
CCc1ccc(NC2=CC(=O)C(=O)c3ccccc32)cc1	0.4	104.0	·	·
Cc1ccc(Nc2c(-c3ccccc3)nc3cnccn23)cc1	3.8	101.0	106.8	3.3
Fc1ccccc1/C=N/NC(=S)Nc1ccc(Cl)cc1Cl	-2.8	98.0	88.9	76.9*
O=c1c2cc(Br)ccc2[nH]c(=S)n1Cc1ccccn1	4.4	98.0	115.5	67.4*
COCCNC(=O)CN(C(=O)CCC(=O)Nc1ccccn1)c1ccccc1OC	0.8	100.0	·	-3.1
O=C(N/N=C/c1cn(-c2ccccc2)nc1-c1cccnc1)c1cccnc1	-0.6	95.0	95.3	19.8
